Source: PubChem (several laboratories)
Shown are actives, neighbours in structure and some others; about 2.9% of the full set was active somewhere.
CRFBP-R2 agonist: agonists of human CRF-binding protein/CRF-R2 receptor complex. HEK293 CRF-R2/CRF-BP, calcium dye fluorescence (FLIPR); percent of saturating CRF peptide response. activation, % at 13.2 µM. hit rate 0.46% among 350,000. AID 588473;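 active = activation of at least 50%, plus an integration ratio under a set limit after plate pattern correction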;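 also: plate controls were neutral control wells without compound for no effect and CRF at EC100 for full effect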
Tn6 DDE FP: inhibitors of Tn6 peptide binding to human fibrin DD(E) | Fibrin DD(E) TRITC-Tn6 fluorescence polarization displacement | inhibition, % at 8.3 µM | hit rate 0.21% among 370,000 | AID 720509;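 active = inhibition above a per-campaign cutoff: mean of compounds within control limits plus 3 SD, cut at about 15% in these data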;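 also: 0% = median of all compound wells on the plate and 100% = blocking peptide control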
NRP1-CendR mod: NRP-1/CendR interaction modulation | FAM-RPARPAR peptide binding to NRP-1, fluorescence polarization | inhibition, % at 25 µM | hit rate 0.85% among 360,000 | AID 602438;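 active = inhibition or corrected inhibition above about 18%, plus a signal ratio from 0.5 to 1.5, limit read from the data, passing the limit was not always enough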
DDE Tn7 FP inh: disrupts Tn7 cyclic peptide binding to fibrin D-Dimer-E complex; FP displacement of FITC-Tn7 peptide from fibrin DD(E); 0% = median of compound wells per plate; inhibition, % at 8.3 µM; hit rate 0.13% among 370,000; AID 720508;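 active = inhibition above the mean of compounds falling within the control limits plus 3 SD of them, cut at about 14% in these data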;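 also: 0% = plate median of compound wells and 100% = 10 µM Aha-Tn7 peptide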
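Assay system: human fibrin DD(E). Input: DD(E) 2 µM final. Medium: Tris buffer with calcium and detergent, pH 7.8. Compound dosing: single point at 8.3 µM. Timing: 10 min plus 3 h, room temperature. Technique: fluorescence polarization of the labelled Tn7 tracer. Read-out: percent inhibition. Replicates: singlicate testing.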
KLK7 zymogen act: activators of human kallikrein-7 zymogen | P49862 | purified proKLK7, EDANS-DABCYL substrate fluorescence; 100% is mature enzyme control, 0% vehicle | activation, % at 7 µM | hit rate 0.9% among 370,000;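 active = activation above the mean of all tested compounds plus 3 SD, computed per campaign excluding outliers beyond control limits, cut at about 13% in these data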
Target sequence (P49862 whole entry, looked up): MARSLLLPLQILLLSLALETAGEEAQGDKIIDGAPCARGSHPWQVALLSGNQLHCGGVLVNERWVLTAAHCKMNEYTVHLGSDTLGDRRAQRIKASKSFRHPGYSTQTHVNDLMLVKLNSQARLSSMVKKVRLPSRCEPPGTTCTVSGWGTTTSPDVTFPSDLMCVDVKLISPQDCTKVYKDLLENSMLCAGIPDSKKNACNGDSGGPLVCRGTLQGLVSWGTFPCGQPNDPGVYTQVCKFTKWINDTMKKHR
CRFBP-R2 block: antagonists of CRF-binding protein/CRF-R2 receptor complex; HEK293 CRF-R2/CRF-BP, CRF-induced calcium fluorescence; inhibition, % at 11.8 µM; hit rate 0.59% among 350,000;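 active = inhibition of the ligand-induced calcium signal above about 50% at the single tested concentration, limit read from the data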
An asterisk follows results filed as active; . = no result given.

SMILES	CRFBP-R2 agonist	Tn6 DDE FP	NRP1-CendR mod	DDE Tn7 FP inh	KLK7 zymogen act	CRFBP-R2 block
O=C(NN=C/C=C/c1ccco1)c1cc(-c2ccc(Cl)cc2)n[nH]1	.	-7.2	.	-2.4	-1.1	.
O=C(Nc1cc(C(F)(F)F)ccc1N1CCCC1)C1CC(=O)N(Cc2ccccc2)C1 (stereo not drawn)	-0.4	-3.0	23.7*	1.2	0.0	-6.1
CCN1/C(=C/c2ccc3cc(C)ccc3[n+]2CC)Sc2ccccc21	154.7*	-15.5	-283.9	-45.5	0.1	-108.6
Cc1cc(N2CCCC2=O)ccc1S(=O)(=O)NC1CCCCC1	0.4	7.1	20.6*	2.7	-0.1	4.1
CC(C)C(Nc1ccc(S(=O)(=O)N2CCOCC2)cc1[N+](=O)[O-])C(=O)O (stereo not drawn)	3.4	-1.8	27.6*	-3.0	0.1	-4.7
Cc1ccc(-c2n[nH]c(=S)n2/N=C/c2c(C)nn(-c3ccccc3)c2C)cc1	-1.0	-3.5	-20.4	-7.5	-0.1	18.2
Clc1ccccc1OCc1nn[nH]n1	0.2	1.2	29.6*	4.5	-0.4	-0.8
O=C(COC(=O)c1ccccc1NC(=O)c1ccccc1)c1ccc([N+](=O)[O-])cc1	2.5	3.8	15.5	0.8	-0.3	10.7
COc1ccc2c(c1)c(C(=O)N/N=C/c1ccc(Br)cc1)c(C)n2C	1.2	3.3	26.0*	-1.3	0.2	-43.5
c1coc(-c2nnc3n2N=C(c2ccc4ccccc4c2)CS3)c1	.	-2.2	.	1.1	0.3	.
CC(=O)C1=C(C)N(Cc2ccc(F)cc2)C(=S)NC1c1ccc(Cl)cc1 (stereo not drawn)	.	0.3	.	5.3	0.4	.
CC(C)Cn1c(N)c(C(=O)COC(=O)c2ccncc2)c(=O)n(C)c1=O	-1.1	1.7	-2.8	-1.5	0.4	-2.0
CCCc1cc(=O)[nH]c(SCC(=O)N(C)Cc2ccccc2)n1	-1.2	1.6	2.2	-4.7	0.1	-16.5
Cn1c(=O)c2cc(NC(=O)CCc3cccc(Cl)c3)ccc2n1Cc1cccc(C(F)(F)F)c1	.	-0.2	-19.1	-1.6	-0.8	.
O=C(Cn1nnc(N2CCCCC2)n1)NN=Cc1ccccc1O	.	1.8	.	2.5	-37.6	.
CNc1c2cccc(C)c2nc2c(C(=O)NCCN(C)C)cccc12	53.8*	2.4	140.3	-7.4	7.6	4.3
CCN(CC)C(=O)c1c[nH]c2ccc(S(=O)(=O)Nc3cc(C)cc(C)c3)cc2c1=O	125.4*	2.6	4.9	1.6	-1.7	-106.2
Cc1noc(C)c1S(=O)(=O)N(C)C[C@H]1OCCCC[C@@H](C)Oc2ccc(NS(=O)(=O)c3cn(C)cn3)cc2C(=O)N([C@H](C)CO)C[C@@H]1C	-0.2	-6.2	25.6*	-3.4	-0.1	9.1
CC1CCCCN1C(C(=O)O)c1ccccc1 (stereo not drawn)	-1.4	-5.8	15.4	-8.4	-0.5	64.9*
O=C(NCc1ccco1)c1nn2c(C(F)(F)F)cc(-c3cccs3)nc2c1Br	1.9	-8.6	-16.4	-5.4	-1.4	-5.7
COc1cccc2cc(-c3nc(-c4cccs4)cs3)c(=O)oc12	11.6	-7.0	47.1*	-2.4	-2.8	-2.5
COc1ccc(Cn2cc(COC(=O)NCCc3c[nH]c4ccccc34)nn2)cc1	.	-9.7	.	-2.0	-0.3	.
O=C(C[C@H]1C[C@@H]2c3cc(NS(=O)(=O)c4ccccc4)ccc3O[C@@H]2[C@H](CO)O1)N1CCOCC1	0.2	2.9	-3.8	6.8	0.8	51.9*
O=C(Nc1cccc(C(=O)N2CCOCC2)c1)c1ccc([N+](=O)[O-])cc1	-0.2	-1.2	19.4*	-1.3	-0.1	-9.7
COC(=O)c1sccc1NC(=O)c1ccnn1C	0.8	-1.0	24.9*	0.4	0.7	3.3
SMILES	CRFBP-R2 agonist	Tn6 DDE FP	NRP1-CendR mod	DDE Tn7 FP inh	KLK7 zymogen act	CRFBP-R2 block
COc1ccc(C(=O)OCC(=O)Nc2nc3c(F)c(F)c(F)cc3s2)cc1OC	2.1	-3.0	0.7	2.5	0.4	-22.7
CCN(C(=O)CN1C(=O)COc2ccc(S(=O)(=O)N3CCCCCC3)cc21)c1cccc(C)c1	55.5*	-6.8	3.9	0.2	-0.1	-48.3
C#CCN1CC(N(C)CCOC(=O)c2occ3ccccc23)CS1(=O)=O (stereo not drawn)	.	-1.6	.	-3.6	0.5	.
CC(SC(=S)N1CCCC1)C(=O)O (stereo not drawn)	0.2	1.0	35.6*	-5.8	0.6	11.9
CCCC[C@H](C(=O)N(C)c1cccc(OC)c1)[C@@H](O)c1ccc(Cl)cc1	.	13.2	.	-2.7	0.6	.
COc1ccc(F)cc1C(=O)C1CCCN(C(=O)c2cccc(N(C)C)c2)C1 (stereo not drawn)	0.0	1.8	-2.7	4.5	0.3	2.7
COC(=O)c1cc2c(c3c4ccccc4n(S(=O)(=O)c4ccc(OC)cc4)c13)C(=O)N(Cc1ccco1)C2	.	-0.8	.	2.7	-1.6	.
COc1ccc(NC(=S)NNC(=O)CCn2cc([N+](=O)[O-])cn2)cc1	-1.0	4.7	30.3*	-5.1	-0.4	5.2
Cc1noc(C)c1NC(=O)Nc1ccc2c(c1)C(=O)N([C@H](C)CO)C[C@H](C)[C@@H](CN(C)C(=O)NC(C)C)O2	-0.2	-1.5	27.2*	2.3	0.0	-2.8
Nc1c(C(=O)NCCN2CCOCC2)c2nc3ccccc3nc2n1-c1ccc2c(c1)OCO2	-0.5	-5.5	7.8	-9.0	0.2	10.2
CNC(=S)N/N=C/c1c(C(=O)OC)cnn1-c1ccc(Cl)cc1	.	4.6	.	2.6	.	.
Cn1c(CCNC(=O)c2ccco2)nc2cc(NC(=O)c3ccco3)ccc21	0.3	-4.5	8.2	-5.0	-0.6	107.9*
NC(=O)c1sc2cc(C(F)(F)F)cnc2c1-c1ccccc1	-1.6	0.0	7.2	4.2	-0.2	7.6
O=C(O)C1C2C=CC(C2)C1C(=O)NCCc1cccc(Cl)c1 (stereo not drawn)	1.0	-2.6	6.7	-1.7	-0.4	50.1*
O=C(NCc1ccc(Cl)cc1)C1CCC(CNc2c(N3CCCC3)c(=O)c2=O)CC1 (stereo not drawn)	1.8	6.9	-3.0	6.2	-0.2	2.3
Cc1ccc2oc(=O)c(/C=C(\O)C(C)(C)C)nc2c1	0.1	0.0	4.8	-5.9	-0.2	4.7
C[C@@H](C(=O)Nc1nccs1)N1C(=O)C2CC=CCC2C1=O (stereo partly drawn)	-0.3	-1.4	-1.3	-9.9	-0.7	3.1
CC(C)CN1C(=O)[C@]2(CC(=O)N(C)C2c2ccccc2)c2cc(-n3cc(CO)nn3)ccc21 (stereo partly drawn)	.	2.0	.	-4.5	-0.6	.
COc1ccc(NC(=O)COC(=O)Cn2nnc3ccccc32)cc1	-0.5	-10.8	7.7	2.0	0.0	3.2
